4 compounds from publication PMC10450354 (Bioactive Materials, 2023) can be followed below.

One data set has as its system BMDMs. The experiment in a line: Flow cytometry of M2 markers in BMDMs incubated with IL-4 and UPNs. The class given is cell-based, mouse. Particulars: for effect of inhibitor on UPN-induced CD206 expression: flow cytometry, IL-4 and UPN induced macrophages. The method in brief:
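Bone marrow cells from C57BL/6J mice were red-cell-lysed and grown as BMDMs at 37 °C and 5% CO2 in M-CSF medium (40 ng/ml). Medium was replenished on days 2 and 3 and renewed on day 5. Groups were untreated, IL-4, test nanofibers, and IL-4 plus test nanofibers. STAT6-IN-1 (p-STAT6 inhibitor) was applied with IL-4 plus nanofibers. CD163 and CD206 were quantified by flow cytometry; mean ± SD, n = 3.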
(In general: A flow cytometer gives signals particle by particle.)

A further data set has as its system BMSCs. As to the kind of experiment: Transwell migration of BMSCs in coculture. The class given is cell-based, mouse. The essentials:
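BMSCs were obtained from 4-week-old SPF C57BL/6J mouse bone marrow, red-cell-lysed at 4 °C for 10 min, and cultured at 37 °C and 5% CO2. They were then cocultured with macrophages given no treatment, IL-4, or IL-4 plus test nanofibers. BMSC migration was assessed at 0, 24 and 48 h and expressed as percentage of migrating cells; mean ± SD, n = 3.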

In the next data set the test system is p-STAT6. As to the kind of experiment: p-STAT6 immunofluorescence in M2-type macrophages. The class given is cell-based, mouse. The following applies: 24 h; semiquantitative; Ctrl group 1.7%; Fig. 4E.
Another data set has as its system bone defects in mice. As to the kind of experiment: Gene transcript sequencing of bone defects in mice treated with UPs. In kind it is in vivo, mouse. The following applies: mice treated with UPs for 14 days (tail vein injection); Fig. 3A.
The test system of data set [1] is macrophages. The experiment in a line: Microscopic observation of macrophage state with UP and UPN. The class given is cell-based, mouse. The following applies: 800 μg/ml, 0, 48 and 72 h; Figure S7 A-C. The method in brief:
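Peptide and nanofiber preparations pre-incubated 6 h. Cells then cultured with them for 0, 48 and 72 h. Cell activity state checked by light microscopy alongside a CCK-8 proliferation read (100 μl per 2 ml medium, 2 h, absorbance 450 nm).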

Data set [2] relates to macrophages. As to the kind of experiment: TEM of macrophage mitochondria. The class given is cell-based, mouse. The following applies: Ctrl group nearly 20%, Fig. 2J. The method in brief:
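Macrophages derived from mouse bone marrow in M-CSF medium (40 ng/ml), refreshed on days 2, 3 and 5, then induced with peptide or nanofibers. Imaged by transmission electron microscopy. Expanded mitochondria scored as a fraction of total mitochondria. Mean ± SD, n = 3.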

Regarding `O=C(Nc1ccccc1)c1cc([N+](=O)[O-])ccc1Cl` [GW9662], in the data set on BMDMs, the “effect of inhibitor on UPN-induced CD206 expression” value was “inhibited UPN-induced expression of the M2 type macrophage marker CD206”.

As for `C/C(=C\C(=O)N[C@H](C(=O)N1CCC[C@H]1C(=O)N(c1ccccc1)c1ccc(I)cc1)C(C)(C)C)c1ccc(OP(=O)(O)O)cc1` [STAT6-IN-1], the “effect of inhibitor on UPN-induced CD206 expression” value in the data set with BMDMs was “inhibited UPN-induced expression of the M2-type macrophage marker CD206”.

Regarding “IL-4: interleukin-4, used to induce M2-type macrophages”, the “percentage of migrating cells at 24 h” value in the data set with BMSCs (24 h, control group nearly 2%, Fig. 5I) was 7.2%. Also, the “number of migrating cells at 48 h” value in the data set on BMSCs (48 h, control group 4.8%, Fig. 5J) is 13.7%. The p-STAT6 fluorescence intensity in the data set with p-STAT6 was 7.8%. Also, in the data set with BMDMs (BMDMs, flow cytometry quantification, n = 3, Ctrl nearly 17.2%, Fig. 3L), the “expression of CD163” value is 50.3%. Moreover, the “expression of CD206” value with BMDMs (BMDMs, flow cytometry quantification, n = 3, Ctrl nearly 18.1%, Fig. 3M) was found to be 40.9%.

Take Ser-Glu-Ser-Ser-Glu [UP]: the “expression of Arg1 and CD163 in bone defects” value in the data set on bone defects in mice is “marked increase in the expression of Arg1 and CD163”. Moreover, the “active status of macrophages under the microscope” value in the data set with macrophages [1] is recorded as “not significantly toxic”. Further, in the data set with macrophages [2], the “percentage of swollen mitochondria” value is recorded as 38%.
